Assays:
M21 = test: Antiproliferative activity against human M21 cells after 48 hrs by SRB assay; assay type: functional, cell-based; details: M21, 48 h
Procedure, shortened: (§1)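 SRB assay run as in the NCI screen with slight modifications. Seeding: HT-29 5.0 x 10^3, M21 3.5 x 10^3, MCF7 7.5 x 10^3 cells; cells preincubated 24 h. Drug in DMSO added at 0.75 to 1.0 x 10^5 nM for 48 h. TCA fixation, sulforhodamine B staining, absorbance 530-565 nm. At least two experiments in triplicate; runs accepted only when relative SD < 10%.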

[1] = Selectivity ratio of IC50 for human M21 cells to IC50 for human MCF7 cells; assay type: functional
Procedure, shortened: (§2)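 Ratio is IC50 in reference line over IC50 in sensitive line. […] Cells in DMEM with 5% calf serum at 37 °C. At least two experiments, triplicate cultures; assay accepted when relative SD < 10%.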

[2] = Selectivity ratio of IC50 for human HT-29 cells to IC50 for human MCF7 cells; assay type: functional; procedure, shortened: as §2
MCF7 [3] = test: Antiproliferative activity against human MCF7 cells after 48 hrs by SRB assay; assay type: functional, cell-based; details: MCF7, 48 h; procedure, shortened: as §1
HT-29 = test: Antiproliferative activity against human HT-29 cells after 48 hrs by SRB assay; assay type: functional, cell-based; details: HT-29, 48 h; procedure, shortened: as §1
[4] = Selectivity ratio of IC50 for ER/PR/HER2 deficient human MDA-MB-231 cells to IC50 for ER/PR deficient and HER2 expressing human SKBR3 cells; assay type: functional; procedure, shortened: as §2
SK-BR-3 = test: Antiproliferative activity against ER/PR deficient and HER2 expressing human SKBR3 cells after 72 hrs by SRB assay; assay type: functional, cell-based; details: SK-BR-3, 72 h
Procedure, shortened: (§3)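 SRB antiproliferative assay (modified NCI protocol). Cells seeded per well (SK-BR-3, MDA-MB-231, T47D, HT-1080, HT-1080 CYP1A1 and empty-vector: 3.0 x 10^3; MDA-MB-468: 5.0 x 10^3; MCF7: 7.5 x 10^3), preincubated 24 h. DMSO-solubilized drug added at 0.75 to 1.0 x 10^5 nM, then 72 h. Fixed with cold 10% TCA, stained with 0.1% sulforhodamine B, absorbance read at 530-565 nm. At least two experiments, triplicate cultures.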

HT-1080 [5] = test: Antiproliferative activity against human HT1080 cells transfected with CYP1A1 after 72 hrs by SRB assay; assay type: functional, cell-based; details: HT-1080, 72 h; procedure, shortened: as §3
[6] = Selectivity ratio of IC50 for ER/PR/HER2 deficient human MDA-MB-231 cells to IC50 for ER/PR/HER2 deficient human MDA-MB-468 cells; assay type: functional; procedure, shortened: as §2
HT-1080 [7] = test: Antiproliferative activity against human HT1080 cells transfected with pCMV6-AC empty plasmid after 72 hrs by SRB assay; assay type: functional, cell-based; details: HT-1080, 72 h; procedure, shortened: as §3
HT-1080 [8] = test: Selectivity ratio of IC50 for HT1080 cells transfected with pCMV6-AC empty plasmid to IC50 for human HT1080 cells transfected with CYP1A1; assay type: functional
Procedure, shortened: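 Ratio is IC50 (HT-1080 empty vector) over IC50 (HT-1080 CYP1A1). Both lines stably transfected (pCMV6-AC plasmids) and kept under G418 selection, seeded at 3.0 x 10^3 cells. IC50s from SRB antiproliferative assay.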

HT-1080 [9] = test: Antiproliferative activity against human wild type HT1080 cells after 72 hrs by SRB assay; assay type: functional, cell-based; details: HT-1080, 72 h; procedure, shortened: as §3
T47D = test: Antiproliferative activity against ER/PR/HER2 expressing human T47D cells after 72 hrs by SRB assay; assay type: functional, cell-based; procedure, shortened: as §3
[10] = Selectivity ratio of IC50 for ER/PR/HER2 deficient human MDA-MB-231 cells to IC50 for ER/PR/HER2 expressing human T47D cells; assay type: functional; procedure, shortened: as §2
MCF7 [11] = test: Antiproliferative activity against human MCF7 cells after 72 hrs by SRB assay; assay type: functional, cell-based; details: MCF7, 72 h; procedure, shortened: as §3
Cytochrome P450 1A1 = molecular target: T1, Cytochrome P450 1A1 (Homo sapiens, UniProt P04798); test: Inhibition of human supersomes CYP1A1-mediated 7-ethoxyresorufin conversion to fluorescent resorufin preincubated with 7-ethoxyresorufin for 5 mins followed by addition of NADPH regenerating system measured for 15 mins by EROD assay; assay type: ADME
T1 sequence (P04798 whole entry): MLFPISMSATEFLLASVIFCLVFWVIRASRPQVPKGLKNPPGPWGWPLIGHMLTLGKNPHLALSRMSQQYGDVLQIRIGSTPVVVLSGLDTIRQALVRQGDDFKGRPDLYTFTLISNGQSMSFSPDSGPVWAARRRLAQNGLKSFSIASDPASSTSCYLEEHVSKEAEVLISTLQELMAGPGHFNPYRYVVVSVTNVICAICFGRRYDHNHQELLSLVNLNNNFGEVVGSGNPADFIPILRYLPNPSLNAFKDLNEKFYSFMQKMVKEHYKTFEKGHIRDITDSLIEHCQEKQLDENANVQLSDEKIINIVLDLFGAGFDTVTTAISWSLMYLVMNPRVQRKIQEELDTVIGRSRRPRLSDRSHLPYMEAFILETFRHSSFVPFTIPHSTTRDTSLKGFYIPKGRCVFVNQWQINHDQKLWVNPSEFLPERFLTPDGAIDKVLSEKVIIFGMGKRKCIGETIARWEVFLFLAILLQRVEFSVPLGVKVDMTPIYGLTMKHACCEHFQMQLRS
Procedure, shortened: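 EROD assay with human CYP1A1 supersomes containing reductase, in potassium phosphate buffer. Drug final 32–31 600 nM and 7-ethoxyresorufin 94–3 000 nM, with 0.35% DMSO, preincubated 5 min at 37 °C. Reaction started with NADPH-regenerating system and 0.15 pmol CYP1A1 in 150 µL. Initial velocity taken from 1–5 min; Vmax and Km from Lineweaver-Burk plot.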

MDA-MB-231 = test: Antiproliferative activity against ER/PR/HER2 deficient human MDA-MB-231 cells after 72 hrs by SRB assay; assay type: functional, cell-based; details: MDA-MB-231, 72 h; procedure, shortened: as §3
MDA-MB-468 = test: Antiproliferative activity against ER/PR/HER2 deficient human MDA-MB-468 cells after 72 hrs by SRB assay; assay type: functional, cell-based; details: MDA-MB-468, 72 h; procedure, shortened: as §3
[12] = Selectivity ratio of IC50 for ER/PR/HER2 deficient human MDA-MB-231 cells to IC50 for human MCF7 cells; assay type: functional; procedure, shortened: as §2

Compound	IC50 (M21) [µM]	Ratio IC50 [1]	Ratio IC50 [2]	IC50 (MCF7 [3]) [µM]	IC50 (HT-29) [µM]	further results
CCCCN1CCN(c2ccc(S(=O)(=O)Oc3cc(F)cc(F)c3)cc2)C1=O	> 100	>250	>250	0.4	> 100	
CCCCN1CCN(c2ccc(S(=O)(=O)Oc3cc(Br)cc(Br)c3)cc2)C1=O	> 100	>1700	740	0.058	43	
CCCN1CCN(c2ccc(S(=O)(=O)Oc3ccc(OC)c(OC)c3)cc2)C1=O	28	4.1	2	6.8	14	
CCCCN1CCN(c2ccc(S(=O)(=O)Oc3cccc(Br)c3)cc2)C1=O	35	410	190	0.085	16	
CCCCN1CCN(c2ccc(S(=O)(=O)Oc3ccccc3OC)cc2)C1=O	> 100	>26	>26	3.8	> 100	
Cc1cccc(OS(=O)(=O)c2ccc(N3CCN(C)C3=O)cc2)c1	2.3	0.5	0.9	5.1	4.3	
CCCN1CCN(c2ccc(S(=O)(=O)Oc3ccc(C)cc3)cc2)C1=O	28	0.4	0.4	64	25	
CCCN1CCN(c2ccc(S(=O)(=O)Oc3ccc(Cl)cc3)cc2)C1=O	34	1.9	0.8	18	15	
CCCN1CCN(c2ccc(S(=O)(=O)Oc3ccc(F)cc3)cc2)C1=O	14	0.4	0.7	33	23	
CCN1CCN(c2ccc(S(=O)(=O)Oc3cccc(I)c3)cc2)C1=O	2.2	1.2	1.7	1.9	3.1	
CCCCN1CCN(c2ccc(S(=O)(=O)Oc3cc(Cl)cc(Cl)c3)cc2)C1=O	58	970	>1700	0.06	> 100	
COc1cc(OC)cc(OS(=O)(=O)c2ccc(N3CCNC3=O)cc2)c1						Ratio IC50 [4]: 1.8; IC50 (SK-BR-3): 0.0055 µM; IC50 (HT-1080 [5]): 0.0023 µM; Ratio IC50 [6]: 1.5; IC50 (HT-1080 [7]): 0.0042 µM; Ratio IC50 (HT-1080 [8]): 1.8; IC50 (HT-1080 [9]): 0.0054 µM; IC50 (T47D): 0.0087 µM; Ratio IC50 [10]: 1.1; IC50 (MCF7 [11]): 0.004 µM; Ki (Cytochrome P450 1A1): Not Active; IC50 (MDA-MB-231): 0.01 µM; IC50 (MDA-MB-468): 0.0065 µM; Ratio IC50 [12]: 2.5
CCCCN1CCN(c2ccc(S(=O)(=O)Oc3ccc(F)c(F)c3)cc2)C1=O	> 100	>130	>130	0.76	> 100	
CCCCN1CCN(c2ccc(S(=O)(=O)Oc3ccc(OC)c(OC)c3)cc2)C1=O	> 100	>300	61	0.34	21	
CCCN1CCN(c2ccc(S(=O)(=O)Oc3cccc(OC)c3)cc2)C1=O	10	1.6	4	6.3	25	
CCCN1CCN(c2ccc(S(=O)(=O)Oc3cccc(Cl)c3)cc2)C1=O	8.6	23	34	0.38	13	
CCCN1CCN(c2ccc(S(=O)(=O)Oc3ccccc3OC)cc2)C1=O	> 100	>7.7	>7.7	13	> 100	
CCCN1CCN(c2ccc(S(=O)(=O)Oc3cc(Cl)c(Cl)cc3Cl)cc2)C1=O	15	1.2	1.5	13	19	
CCCN1CCN(c2ccc(S(=O)(=O)Oc3ccc(OC)cc3)cc2)C1=O	23	1.2	0.8	20	16	
COc1ccccc1OS(=O)(=O)c1ccc(N2CCN(C)C2=O)cc1	21	0.8	1	26	26	
CCCCN1CCN(c2ccc(S(=O)(=O)Oc3cccc(F)c3)cc2)C1=O	> 100	>320	250	0.31	76	
CCc1ccccc1OS(=O)(=O)c1ccc(N2CCN(C)C2=O)cc1	2.3	0.1	0.2	26	4.6	
CCCN1CCN(c2ccc(S(=O)(=O)Oc3ccc(C)cc3C)cc2)C1=O	9.7	6.5	17	1.5	26	
